Assay results from ChEMBL document CHEMBL5653631, “A Potent and Selective ULK1 Inhibitor Suppresses Autophagy and Sensitizes Cancer Cells to Nutrient Stress” (iScience, 2018).

Columns and labels:
[1] = biological target: Cyclin-dependent kinase 6 (Homo sapiens) (UniProt Q00534); experiment: Inhibition of human recombinant CDK6 at 40 nM related to control ULK1
[2] = biological target: Epidermal growth factor receptor (Homo sapiens) (UniProt P00533); experiment: Inhibition of human recombinant EGFR at 40 nM related to control ULK1
Chain of Epidermal growth factor receptor (Homo sapiens) (P00533 whole entry): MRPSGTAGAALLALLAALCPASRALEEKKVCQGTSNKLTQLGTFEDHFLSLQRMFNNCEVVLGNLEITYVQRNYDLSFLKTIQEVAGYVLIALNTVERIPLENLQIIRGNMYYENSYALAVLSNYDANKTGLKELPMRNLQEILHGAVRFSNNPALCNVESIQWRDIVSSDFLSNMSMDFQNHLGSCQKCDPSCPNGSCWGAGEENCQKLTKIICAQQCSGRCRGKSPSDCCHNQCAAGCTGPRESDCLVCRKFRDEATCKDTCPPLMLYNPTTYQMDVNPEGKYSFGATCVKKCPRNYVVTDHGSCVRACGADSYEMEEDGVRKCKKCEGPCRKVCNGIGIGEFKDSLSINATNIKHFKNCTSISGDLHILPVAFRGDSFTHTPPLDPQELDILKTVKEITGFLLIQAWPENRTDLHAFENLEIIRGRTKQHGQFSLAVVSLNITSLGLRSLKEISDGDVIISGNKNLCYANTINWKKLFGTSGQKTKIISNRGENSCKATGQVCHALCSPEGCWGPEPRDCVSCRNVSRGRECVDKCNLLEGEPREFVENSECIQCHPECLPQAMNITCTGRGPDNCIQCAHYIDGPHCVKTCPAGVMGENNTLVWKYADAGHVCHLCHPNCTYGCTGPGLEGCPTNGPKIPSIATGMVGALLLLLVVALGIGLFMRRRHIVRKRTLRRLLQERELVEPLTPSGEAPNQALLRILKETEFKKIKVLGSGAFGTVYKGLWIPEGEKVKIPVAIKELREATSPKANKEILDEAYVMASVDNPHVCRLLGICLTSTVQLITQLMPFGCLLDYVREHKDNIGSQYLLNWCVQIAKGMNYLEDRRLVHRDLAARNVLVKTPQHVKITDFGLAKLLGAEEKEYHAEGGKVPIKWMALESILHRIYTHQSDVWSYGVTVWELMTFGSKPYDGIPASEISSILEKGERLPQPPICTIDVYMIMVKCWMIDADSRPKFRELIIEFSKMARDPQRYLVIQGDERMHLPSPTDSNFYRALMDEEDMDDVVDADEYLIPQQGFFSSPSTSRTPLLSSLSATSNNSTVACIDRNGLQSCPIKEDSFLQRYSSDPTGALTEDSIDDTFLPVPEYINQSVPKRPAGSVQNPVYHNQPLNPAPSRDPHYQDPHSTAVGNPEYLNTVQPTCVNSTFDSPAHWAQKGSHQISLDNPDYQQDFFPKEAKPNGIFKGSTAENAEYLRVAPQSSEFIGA

[3] = biological target: T1, Tyrosine-protein kinase ITK/TSK (Homo sapiens) (UniProt Q08881); experiment: Inhibition of human recombinant ITK at 15 nM in presence of ATP by radiometric assay relative to control
T1 sequence (whole entry): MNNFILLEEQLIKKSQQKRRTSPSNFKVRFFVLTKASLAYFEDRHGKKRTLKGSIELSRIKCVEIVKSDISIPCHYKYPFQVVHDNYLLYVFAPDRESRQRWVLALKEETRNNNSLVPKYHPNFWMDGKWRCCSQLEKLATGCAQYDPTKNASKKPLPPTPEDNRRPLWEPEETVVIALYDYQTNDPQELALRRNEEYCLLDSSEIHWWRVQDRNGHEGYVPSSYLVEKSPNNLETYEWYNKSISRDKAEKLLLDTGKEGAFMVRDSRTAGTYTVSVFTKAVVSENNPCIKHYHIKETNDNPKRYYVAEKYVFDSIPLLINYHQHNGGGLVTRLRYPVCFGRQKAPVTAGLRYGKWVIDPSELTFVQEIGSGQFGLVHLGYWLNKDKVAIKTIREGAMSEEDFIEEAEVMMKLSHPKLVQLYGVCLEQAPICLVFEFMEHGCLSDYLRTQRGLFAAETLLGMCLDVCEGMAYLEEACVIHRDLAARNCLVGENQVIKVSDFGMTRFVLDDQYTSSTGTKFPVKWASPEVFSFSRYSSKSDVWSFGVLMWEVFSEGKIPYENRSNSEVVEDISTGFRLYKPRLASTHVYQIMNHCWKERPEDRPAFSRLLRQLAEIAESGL

[4] = biological target: Calcium/calmodulin-dependent protein kinase type II subunit delta (Homo sapiens) (UniProt Q13557); experiment: Inhibition of human recombinant CaMK2d at 15 nM related to control ULK1
Chain of Calcium/calmodulin-dependent protein kinase type II subunit delta (Homo sapiens) (Q13557 whole entry): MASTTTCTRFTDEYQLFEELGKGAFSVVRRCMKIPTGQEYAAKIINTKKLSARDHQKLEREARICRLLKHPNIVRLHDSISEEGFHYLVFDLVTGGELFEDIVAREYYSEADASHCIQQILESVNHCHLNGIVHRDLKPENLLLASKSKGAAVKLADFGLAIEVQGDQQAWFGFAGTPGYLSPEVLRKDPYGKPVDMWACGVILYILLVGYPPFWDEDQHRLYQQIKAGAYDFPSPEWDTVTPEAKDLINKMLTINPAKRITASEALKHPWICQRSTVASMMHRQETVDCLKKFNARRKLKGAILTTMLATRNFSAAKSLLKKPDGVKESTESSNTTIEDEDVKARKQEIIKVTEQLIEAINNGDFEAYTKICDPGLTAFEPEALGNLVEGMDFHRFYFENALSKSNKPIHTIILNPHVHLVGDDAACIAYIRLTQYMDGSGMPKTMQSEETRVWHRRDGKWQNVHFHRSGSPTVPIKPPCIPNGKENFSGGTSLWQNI

[5] = biological target: Tyrosine-protein kinase FRK (Homo sapiens) (UniProt P42685); experiment: Inhibition of human recombinant FRK at 15 nM related to control ULK1
Chain of Tyrosine-protein kinase FRK (Homo sapiens) (P42685 whole entry, canonical isoform): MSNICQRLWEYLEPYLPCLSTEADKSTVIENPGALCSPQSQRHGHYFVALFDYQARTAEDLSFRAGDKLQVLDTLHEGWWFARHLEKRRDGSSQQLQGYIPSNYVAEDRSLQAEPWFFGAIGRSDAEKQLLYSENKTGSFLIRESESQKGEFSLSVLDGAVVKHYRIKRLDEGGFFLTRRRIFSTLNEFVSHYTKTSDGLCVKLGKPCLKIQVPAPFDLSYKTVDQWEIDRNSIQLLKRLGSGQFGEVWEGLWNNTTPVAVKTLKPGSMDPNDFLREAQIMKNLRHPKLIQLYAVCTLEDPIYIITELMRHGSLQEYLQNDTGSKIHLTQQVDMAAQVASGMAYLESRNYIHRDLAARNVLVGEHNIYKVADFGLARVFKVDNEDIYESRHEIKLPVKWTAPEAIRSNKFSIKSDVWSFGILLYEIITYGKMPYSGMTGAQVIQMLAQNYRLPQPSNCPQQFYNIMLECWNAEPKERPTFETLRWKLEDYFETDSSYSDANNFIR

[6] = biological target: T2, Phosphorylase b kinase gamma catalytic chain, liver/testis isoform (Homo sapiens) (UniProt P15735); experiment: Inhibition of human recombinant PHKg2 at 15 nM related to control ULK1
T2 sequence (whole entry): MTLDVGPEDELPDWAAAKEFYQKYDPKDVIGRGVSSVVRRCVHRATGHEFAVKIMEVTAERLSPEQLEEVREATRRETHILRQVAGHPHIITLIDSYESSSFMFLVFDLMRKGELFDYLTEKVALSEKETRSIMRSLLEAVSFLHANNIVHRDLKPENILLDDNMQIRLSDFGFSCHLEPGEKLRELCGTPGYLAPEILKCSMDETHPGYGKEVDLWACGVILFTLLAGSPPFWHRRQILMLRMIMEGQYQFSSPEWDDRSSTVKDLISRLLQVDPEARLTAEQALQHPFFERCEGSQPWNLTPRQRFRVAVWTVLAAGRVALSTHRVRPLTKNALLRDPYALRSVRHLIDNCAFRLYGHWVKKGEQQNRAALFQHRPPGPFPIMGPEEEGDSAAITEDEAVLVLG

[7] = biological target: T3, Protein kinase C epsilon type (Homo sapiens) (UniProt Q02156); experiment: Inhibition of human recombinant PKCe at 15 nM related to control ULK1
T3 sequence (whole entry): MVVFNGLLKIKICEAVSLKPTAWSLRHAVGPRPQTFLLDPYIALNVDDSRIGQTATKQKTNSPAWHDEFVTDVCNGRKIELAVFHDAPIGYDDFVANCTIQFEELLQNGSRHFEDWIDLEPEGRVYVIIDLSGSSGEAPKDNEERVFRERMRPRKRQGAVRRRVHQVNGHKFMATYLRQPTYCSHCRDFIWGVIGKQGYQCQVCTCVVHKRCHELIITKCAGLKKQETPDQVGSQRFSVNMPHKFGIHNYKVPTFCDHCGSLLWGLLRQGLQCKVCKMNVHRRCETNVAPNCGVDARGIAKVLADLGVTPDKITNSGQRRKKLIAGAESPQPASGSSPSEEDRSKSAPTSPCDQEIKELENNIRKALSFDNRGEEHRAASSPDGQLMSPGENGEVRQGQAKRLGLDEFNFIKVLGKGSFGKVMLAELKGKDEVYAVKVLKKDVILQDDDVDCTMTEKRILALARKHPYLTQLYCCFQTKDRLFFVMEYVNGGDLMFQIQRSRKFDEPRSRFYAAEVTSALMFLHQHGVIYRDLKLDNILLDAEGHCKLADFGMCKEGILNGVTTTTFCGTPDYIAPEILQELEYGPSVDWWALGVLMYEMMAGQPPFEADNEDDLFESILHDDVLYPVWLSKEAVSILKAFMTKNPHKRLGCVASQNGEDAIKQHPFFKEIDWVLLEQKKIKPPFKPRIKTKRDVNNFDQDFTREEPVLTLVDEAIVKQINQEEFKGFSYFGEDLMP

[8] = biological target: RAC-gamma serine/threonine-protein kinase (Homo sapiens) (UniProt Q9Y243); experiment: Inhibition of human recombinant AKT3 at 500 nM in presence of ATP by radiometric assay relative to control
Chain of RAC-gamma serine/threonine-protein kinase (Homo sapiens) (Q9Y243 whole entry): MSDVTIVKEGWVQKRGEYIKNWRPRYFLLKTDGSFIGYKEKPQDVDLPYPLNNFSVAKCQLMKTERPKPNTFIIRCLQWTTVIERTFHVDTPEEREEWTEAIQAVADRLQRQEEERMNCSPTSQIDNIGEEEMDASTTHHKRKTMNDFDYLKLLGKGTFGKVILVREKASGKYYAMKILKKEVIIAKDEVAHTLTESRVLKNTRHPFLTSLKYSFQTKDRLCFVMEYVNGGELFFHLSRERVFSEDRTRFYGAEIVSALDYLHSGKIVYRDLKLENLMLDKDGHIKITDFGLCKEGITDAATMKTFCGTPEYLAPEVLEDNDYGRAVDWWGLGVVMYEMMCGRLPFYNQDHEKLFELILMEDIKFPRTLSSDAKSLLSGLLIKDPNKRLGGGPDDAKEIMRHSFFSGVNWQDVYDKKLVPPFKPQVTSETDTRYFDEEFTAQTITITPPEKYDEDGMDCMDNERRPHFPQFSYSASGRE
Summary of the method: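 Panel of 327 recombinant human kinases in radiometric activity assays, each screened in duplicate at a single inhibitor concentration; percent activity remaining relative to vehicle control, percent inhibition taken as 100 minus activity remaining.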

[9] = biological target: T4, Testis-specific serine/threonine-protein kinase 4 (Homo sapiens) (UniProt Q6SA08); experiment: Inhibition of human recombinant TSSK4 at 500 nM in presence of ATP by radiometric assay relative to control
T4 sequence (whole entry): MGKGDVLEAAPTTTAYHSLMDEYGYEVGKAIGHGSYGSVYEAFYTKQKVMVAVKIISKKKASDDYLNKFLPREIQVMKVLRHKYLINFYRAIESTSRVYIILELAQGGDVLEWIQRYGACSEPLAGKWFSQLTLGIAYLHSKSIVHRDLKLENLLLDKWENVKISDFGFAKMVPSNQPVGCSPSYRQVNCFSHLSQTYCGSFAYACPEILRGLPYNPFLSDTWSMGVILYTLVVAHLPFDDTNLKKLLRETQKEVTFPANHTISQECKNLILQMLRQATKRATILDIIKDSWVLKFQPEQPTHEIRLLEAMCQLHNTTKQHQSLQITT

Chain of Cyclin-dependent kinase 6 (Homo sapiens) (Q00534 whole entry): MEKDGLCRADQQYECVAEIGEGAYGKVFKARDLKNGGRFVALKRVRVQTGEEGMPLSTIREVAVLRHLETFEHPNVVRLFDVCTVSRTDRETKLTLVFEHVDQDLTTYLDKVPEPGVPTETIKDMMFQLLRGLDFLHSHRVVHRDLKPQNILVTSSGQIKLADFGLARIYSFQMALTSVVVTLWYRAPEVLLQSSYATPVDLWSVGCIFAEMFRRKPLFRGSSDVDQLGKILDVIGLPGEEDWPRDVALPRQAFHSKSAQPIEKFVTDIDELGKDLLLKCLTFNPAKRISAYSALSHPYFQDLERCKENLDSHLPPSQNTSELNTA

SMILES: O=C(N[C@@H](C1CC1)C(F)(F)F)c1cc(-c2cnn3cc(-c4ccc(F)cc4)cnc23)cs1
- fold change (FC) [1]: 0.04
- fold change (FC) [2]: 0

SMILES: CC(C)[C@H](NC(=O)c1cc(-c2cnn3cc(-c4ccc(OCCN5CCCCC5)cc4)cnc23)cs1)C(F)(F)F
- inhibition [3]: 4%
- fold change (FC) [4]: 0.23
- fold change (FC) [5]: 0.15
- fold change (FC) [6]: 0.1
- fold change (FC) [7]: 0

SMILES: CNC(=O)c1ccccc1Oc1nc(Nc2cc(OC)c(OC)c(OC)c2)ncc1Br
- inhibition [8]: 5%
- inhibition [9]: 0%
